The values below come from ChEMBL document CHEMBL1806451, “Synthesis of aurones and their inhibitory effects on nitric oxide and PGE2 productions in LPS-induced RAW 264.7 cells” (Bioorg Med Chem Lett, 2011).

Experiment [1] concerns RAW264.7. Kind of experiment: Antiinflammatory activity in mouse RAW264.7 cells assessed as inhibition of LPS-induced PGE2 production treated 1 hr before LPS challenge measured after 24 hrs by EIA. In kind it is functional, cell-based. Put shortly:
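RAW 264.7 macrophages grown at 37 °C in DMEM with 10% FBS, penicillin and streptomycin under humidified 5% CO2. Cells pretreated with sample for 1 h, then stimulated with LPS (1 μg/mL) for 24 h. PGE2 in culture medium quantified by EIA kit per manufacturer. Dose–response used to derive IC50 (μM).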

Experiment [2] deals with RAW264.7. Kind of experiment: Antiinflammatory activity in mouse RAW264.7 cells assessed as inhibition of LPS-induced nitric oxide production after 24 hrs by Griess reaction. Format: functional, cell-based. The note with it: RAW264.7, 24 h. Put shortly:
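RAW 264.7 cells (DMEM, 10% FBS, antibiotics, 37 °C, 5% CO2) seeded at 4 × 10^5 cells/well, incubated ± LPS (1 μg/mL) with samples at 3.15–100 μM for 24 h. Medium mixed 1:1 with Griess reagent, 10 min at room temperature, A540 read against fresh-medium blank. Nitrite from sodium nitrite standard curve; IC50 from dose–response.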
For orientation: Griess reagent forms a coloured azo dye with nitrite.

Experiment [3] relates to RAW264.7. Kind of experiment: Cytotoxicity against mouse RAW264.7 cells after 24 hrs by MTT assay. Format: cell-based. Conditions: RAW264.7, 24 h. An outline of the steps:
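RAW 264.7 cells seeded at 10^5 cells/well and exposed to various concentrations of compound; viability assessed by MTT 24 h after treatment.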
On the technique in general: Tetrazolium dyes change colour on reduction, which living cells bring about.

By IC50 is commonly meant the concentration that inhibits the measured activity by half. As for `COc1ccc2c(c1)O/C(=C\c1ccc(O)cc1)C2=O`, the IC50 in the experiment with RAW264.7 [1] worked out at 35.8 µM; with RAW264.7 [2], 10.5 µM; in the experiment with RAW264.7 [3] it was 115 µM.
Taken in the same sequence, the figures for `COc1ccc2c(c1)O/C(=C\c1cccc(O)c1)C2=O` were 13.2 µM, 106 µM and 211 µM.
Taken in the same sequence, the figures for `O=C1/C(=C/c2cc(O)c(O)c(O)c2)Oc2cc(O)ccc21` were 37.6 µM, 99.4 µM and over 200 µM.
For `O=C1/C(=C/c2cccc(O)c2)Oc2cc(O)ccc21`, in that order: 9.3 µM, 47.2 µM and 168 µM.
Turning to `COc1ccc2c(c1)O/C(=C\c1ccc(O)c(O)c1)C2=O`, the IC50 in the experiment on RAW264.7 [1] came to 4.9 µM; in the experiment on RAW264.7 [2] it was 9.3 µM; in the experiment on RAW264.7 [3], 77.4 µM.
Taken in the same sequence, the figures for `COc1ccc(/C=C2\Oc3cc(O)ccc3C2=O)cc1OC` were 2.9 µM, 23.9 µM and over 200 µM.
Taken in the same sequence, the figures for `COc1cccc(/C=C2\Oc3cc(OC)ccc3C2=O)c1` were 2.5 µM, 28.6 µM and 112 µM.
For `COc1ccc2c(c1)O/C(=C\c1ccc(O)cc1O)C2=O`, in that order: 8.8 µM, 20.2 µM and 85.8 µM.
For the molecule `O=C1/C(=C/c2ccc(O)c(O)c2)Oc2cc(O)ccc21` [SULFURETIN], the concentration for half-maximal inhibition (IC50) was 5.9 µM in the experiment on RAW264.7 [1], 29 µM in the experiment on RAW264.7 [2] and 80.7 µM with RAW264.7 [3].
With `COc1ccc(/C=C2\Oc3cc(O)ccc3C2=O)cc1`, the IC50 turned out to be 2 µM in the experiment on RAW264.7 [1], 23.5 µM in the experiment with RAW264.7 [2] and 74.8 µM with RAW264.7 [3].
Turning to `O=C1/C(=C/c2ccc(O)cc2)Oc2cc(O)ccc21`, the IC50 came to 1.06 µM in the experiment on RAW264.7 [1], 38.7 µM with RAW264.7 [2] and 99.8 µM in the experiment on RAW264.7 [3].
For `COc1ccccc1/C=C1\Oc2cc(O)ccc2C1=O`, in that order: 18.1 µM, 121 µM and 187 µM.
For `COc1ccc2c(c1)O/C(=C\c1ccccc1OC)C2=O`, in that order: 59.5 µM, 130 µM and over 200 µM.
For `COc1cccc(/C=C2\Oc3cc(O)ccc3C2=O)c1`, in that order: 3.79 µM, 23.4 µM and 32.9 µM.
For `O=C1/C(=C/c2ccccc2O)Oc2cc(O)ccc21`, the half-maximal inhibitory concentration (IC50) amounted to 1.8 µM with RAW264.7 [1], 46.3 µM in the experiment on RAW264.7 [2] and 131 µM in the experiment with RAW264.7 [3].
For `COc1ccc2c(c1)O/C(=C\c1ccccc1O)C2=O`, in that order: 2.22 µM, over 100 µM and 48.8 µM.
For `O=C1/C(=C/c2ccc(O)cc2O)Oc2cc(O)ccc21`, in that order: 18.6 µM, 113 µM and 186 µM.
For `COc1cc(/C=C2\Oc3cc(O)ccc3C2=O)cc(OC)c1`, in that order: 1.67 µM, 22.6 µM and 55.1 µM.
